This is a sample that favours compounds with a hit; in the whole collection about 0.84% have one here.
SKN-1 inh: suppressors of acrylamide-induced Pgst-4::GFP reporter in worms, primary screen, SKN-1 inhibitor project, whole organism, uHTS, GFP/RFP fluorescence ratio, strain VP596 | 360,000 tested, 0.49% active | AID 624304, 2012 | inhibition, % at 21.8 µM | C. elegans VP596 Pgst-4::GFP/RFP ratio, 24 h;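 active means interference check ratio from 0.5 to 1.5 plus GFP to RFP signal ratio inhibition reaching or exceeding a fixed threshold, cut at about 30% in these data, passing the limit was not always enough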
MT1-MMP act inh: blockers of MT1-MMP proenzyme processing, primary screen, HT1080 RFP-PRO-GFP cells, GFP/RFP fluorescence. Matrix metalloproteinase-14 (Homo sapiens), P50281. GFP/RFP ratio fluorescence, overnight; percent of plate control window, DMSO zero. 360,000 tested, 0.061% active. GFP/RFP ratio change, % at 20 µM;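 active means GFP/RFP ratio change of at least 30% with cell ATP level not reduced by more than half and red fluorescence within 50% of control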
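Compound: 20 µM single dose, 1% DMSO / System: HT1080 RFP-PRO-GFP cells / Controls: DMSO and RFP-L50D-GFP cell wells / Read-out basis: GFP/RFP fluorescence ratio / Schedule: overnight compound exposure at 37 °C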
DDE Tn7 FP inh: inhibitors of Tn7 peptide binding to fibrin DD(E), primary screen, biochemical, fluorescence polarization, human fibrin, Tn7 probe; FP displacement of FITC-Tn7 peptide from fibrin DD(E); 0% = median of compound wells per plate; inhibition, % at 8.3 µM; 370,000 tested, 0.13% active;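 active means inhibition above the mean of compounds falling within the control limits plus 3 SD of them, cut at about 14% in these data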;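 further: 0% = plate median of compound wells and 100% = 10 µM Aha-Tn7 peptide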
Target sequence (P02675 whole entry, looked up): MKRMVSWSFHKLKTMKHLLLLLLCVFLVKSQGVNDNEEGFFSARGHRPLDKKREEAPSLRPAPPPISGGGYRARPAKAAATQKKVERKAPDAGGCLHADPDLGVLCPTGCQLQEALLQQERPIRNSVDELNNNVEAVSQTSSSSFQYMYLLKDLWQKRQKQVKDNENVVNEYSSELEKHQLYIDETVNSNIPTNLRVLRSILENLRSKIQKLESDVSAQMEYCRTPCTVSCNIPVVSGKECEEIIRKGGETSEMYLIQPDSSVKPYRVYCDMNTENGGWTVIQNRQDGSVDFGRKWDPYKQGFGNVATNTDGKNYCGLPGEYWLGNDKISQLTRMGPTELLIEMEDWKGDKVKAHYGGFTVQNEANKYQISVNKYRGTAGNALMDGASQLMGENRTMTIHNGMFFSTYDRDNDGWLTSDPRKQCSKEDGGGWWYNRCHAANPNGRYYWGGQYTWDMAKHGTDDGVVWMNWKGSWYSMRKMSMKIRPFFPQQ
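Assay system: Fibrin-DD(E) protein isolated from polymerized human fibrin clots; read-out basis: percent inhibition; medium: Tris/NaCl/CaCl2 buffer, pH 7.8; signal: FP measurement; incubation: 10 min plus 3 h, room temperature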
DDE Tn6 FP inh: inhibitors of Tn6 peptide binding to fibrin DD(E), primary screen, biochemical, fluorescence polarization, human fibrin, Tn6 probe. Fibrinogen beta chain (Homo sapiens), P02675. Fibrin DD(E) TRITC-Tn6 fluorescence polarization displacement. inhibition, % at 8.3 µM. 370,000 tested, 0.21% active. AID 720509, 2013;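 active means inhibition above a per-campaign cutoff: mean of compounds within control limits plus 3 SD, cut at about 15% in these data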;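 further: 0% = median of all compound wells on the plate and 100% = blocking peptide control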
The depositor's hits bear a star; . = not tested or not shown; + = active, no number.

SMILES	SKN-1 inh	MT1-MMP act inh	DDE Tn7 FP inh	DDE Tn6 FP inh
CC(C)CC(C(=O)NCc1ccccn1)N1C(=O)c2ccccc2C1=O (stereo not given)	41.8*	-2.1	2.8	4.8
CCOc1ccc(-c2nnc(-c3ccc(OC)cc3)o2)cc1	2.6	-0.6	-3.9	3.0
O=C(COC(=O)c1ccccc1NC(=O)c1ccccc1)c1ccc([N+](=O)[O-])cc1	4.1	2.9	0.8	3.8
COCCn1cc(C(=O)NCc2cccs2)c2c3ccccc3n(C)c2c1=O	41.0*	0.2	2.6	-5.4
COc1ccc(-c2nnc(-c3cc4c(ccc5ccccc54)oc3=O)o2)cc1	10.2	3.6	0.5	4.8
Brc1ccc(-c2noc(-c3ccccn3)n2)o1	66.3*	-2.4	2.9	-5.9
CCCCOC(=O)Nc1ccc(C(N)=O)cc1	18.0	1.9	1.7	4.0
Cc1ccc(S(=O)(=O)N(C)C[C@H]2Oc3ncc(Br)cc3C(=O)N([C@H](C)CO)C[C@@H]2C)cc1	12.3	0.7	1.2	11.3
CCn1nnc2sc3c(c2c1=O)CCC(C)C3 (stereo not given)	36.1*	1.1	-6.5	5.2
CC1CCc2c(C(=O)Nc3nccs3)csc2C1 (stereo not given)	37.2*	-7.6	-1.7	-7.9
C[C@@H](NC(=O)C[C@H]1CC[C@H]2[C@@H](COc3ccc(NC(=O)Nc4ccccc4)cc3C(=O)N2C)O1)c1ccccc1	.	.	-0.1	3.2
Cc1cc(O)c(C(C)C)cc1NC(=O)Nc1ccc([N+](=O)[O-])cc1	43.8*	-1.4	-11.1	-2.3
Cc1onc(-c2ccccc2)c1C(=O)Nc1nc2c(s1)C(=O)CC(C)(C)C2	40.3*	3.5	6.3	2.1
CCNC(=O)C1CCCN(C(=O)c2cccs2)CC1 (stereo not given)	-0.5	-0.2	-1.9	1.6
Cc1c(Cl)c(-c2n[nH]c(=S)n2-c2ccc(F)cc2)nn1C	29.8*	-6.2	-3.2	-1.4
CCOc1ccc(-c2cnc3ccccc3n2)cc1	35.2*	-1.6	5.4	-7.2
Cc1ccc(C(=O)NCCNC(=O)c2ccccn2)cc1	12.6	2.9	-2.5	5.7
FC(F)Oc1ccc(C2N=C(c3ccccc3)NO2)cc1 (stereo not given)	34.3*	-0.3	6.3	6.7
O=C(O)C1CCCC2CN3CCc4c([nH]c5ccccc45)C3C(O)C21 (stereo not given)	37.2*	-16.0	1.1	9.0
COc1ccc(C2C3=C(N=C4SCC(=O)N42)c2ccccc2CC3)cc1OC (stereo not given)	47.5*	-0.5	-7.6	-1.6
C/C(=C\C(=O)c1ccccc1)NCc1ccc(F)cc1	33.4*	2.2	3.9	-3.7
CCOC(=O)[C@]12CCCCC/C=C\1N(Cc1ccc(OC)cc1)C(=O)[C@H]2CC(=O)NCCCCc1ccccc1	.	.	1.8	-1.7
Cc1ccc(N=C/C(C(=O)C(F)(F)F)=C(\O)c2ccco2)cc1Cl	57.0*	0.3	7.9	9.1
COc1ccccc1CNc1ccc2c(c1)OC[C@H](CC(C)C)NS2(=O)=O	.	.	7.0	7.5
CCOC(=O)c1c(-c2cccs2)csc1NC(=O)CN1CC(C)OC(C)C1 (stereo not given)	36.7*	-7.1	5.1	5.3
SMILES	SKN-1 inh	MT1-MMP act inh	DDE Tn7 FP inh	DDE Tn6 FP inh
O=C(Nc1ccc(F)c(Cl)c1)c1ccc2c(c1)OCO2	-2.5	1.2	5.6	-2.6
C=CC[n+]1ccc(/C=C2\C=Cc3cc(C)ccc3N2CC)c2ccccc21	37.8*	60.7*	.	.
Cc1ccc(NC(=S)c2nc3ccccc3s2)cc1	35.3*	1.4	2.0	-4.3
CC1CCN(C(C)C(=O)Nc2ccccc2-c2ccccc2)CC1 (stereo not given)	43.6*	-5.4	6.9	10.1
c1ccc2c(Nc3nc4c(s3)CCCC4)cccc2c1	45.4*	4.2	-3.7	-2.9
CCOC(=O)c1sc(NC(=O)CN2CC(C)OC(C)C2)nc1C (stereo not given)	35.4*	-1.0	7.9	4.8
COCC(=O)N(c1ccc(C(C)(C)C)cc1)C(C(=O)NC(C)(C)C)c1cccnc1 (stereo not given)	.	.	2.3	4.3
COc1cc(C2Nc3ccc4ccccc4c3C3=C2C(=O)CC(C)(C)C3)ccc1OCC(=O)O (stereo not given)	5.4	-1.3	2.1	9.6
Clc1ccc2oc(-c3ccccn3)nc2c1	38.8*	-18.5	-2.0	7.9
Clc1ccc(CSc2ccc(-c3ccco3)nn2)cc1	14.5	0.0	-3.0	-7.8
CCOc1ccc(NC(=O)[C@@H](NC(=O)c2ccccc2Br)C(C)C)cc1	13.9	2.0	5.3	-1.6
Nc1nccnc1C(=O)OCC(=O)Nc1cccc(S(=O)(=O)N2CCCCC2)c1	5.8	-0.7	-3.7	2.1
Cc1cc(C)n(-c2nc3ccccc3n3cnnc23)n1	38.1*	10.9	-5.0	1.0
NC(=O)c1cccc(-c2ccnc3c2CC(C(=O)NCc2ccccc2)O3)c1 (stereo not given)	-0.5	19.5	-6.2	4.1
Clc1c(-c2ccccc2)nnn1-c1ccccc1	36.0*	-0.1	-2.2	-3.5
Cc1ccc(-c2cc(C(F)F)n3ncc(C(=O)N4CCN(c5cccc(C)c5C)CC4)c3n2)cc1	38.6*	-9.9	-1.2	0.8
O=C1Nc2ccccc2C(O)(C(=O)NCc2ccco2)N1c1ccc(Cl)c(Cl)c1 (stereo not given)	42.0*	-6.2	.	.
O=C(NCc1ccc2c(c1)OCO2)C1CCCN1C(=O)Nc1ccc(Cl)cc1 (stereo not given)	-3.4	-2.1	-4.1	0.7
O=C(/C=C/c1ccccc1)Nc1ccc(CN2CCOCC2)cc1	64.7*	1.1	4.8	1.4
c1ccc(OCc2cc(-c3ccccc3)no2)cc1	45.0*	1.2	-3.8	6.0
CC(C)(C)c1cccc(N/C(=C\C(=O)c2ccccc2)c2ccccc2)c1	.	.	-2.1	-4.8
O=C(CN1CCN(S(=O)(=O)c2ccc(Br)cc2)CC1)Nc1ccc2c(c1)OCO2	34.6*	-6.1	-3.2	-0.6
CC(C)C(OC(=O)C1=Cc2ccccc2OC1)C(=O)NC1CCCC1 (stereo not given)	35.6*	0.4	-5.3	6.3
CCN(CC)S(=O)(=O)c1cccc(-c2nnc(SCC(N)=O)n2C)c1	-10.3	4.3	4.8	-1.6
O=C(NC1=N[C@@]2(C=C3CCCCC3n3c(=O)n(-c4ccccc4)c(=O)n32)[C@H](Cc2ccccc2)N1Cc1ccccc1)c1ccccc1 (stereo not given in full)	.	.	0.6	-5.4
SMILES	SKN-1 inh	MT1-MMP act inh	DDE Tn7 FP inh	DDE Tn6 FP inh
O=C(NCCc1ccccn1)c1ccc(S(=O)(=O)N2CCCCCC2)cc1	39.4*	-4.2	-11.3	-1.3
CCOc1ccc(-n2c(COc3ccc(Cl)cc3)nnc2SCC(=O)Nc2ccc(OCc3ccccc3)cc2)cc1	.	.	-0.9	-1.1
C[C@H]1C(=O)N2[C@@H](C[C@]3(c4c[nH]c5ccccc45)c4ccccc4N(S(=O)(=O)c4ccccc4)[C@H]23)C(=O)N1C	.	.	-5.2	-3.8
CC(C)CC(N)c1csc(Nc2ccc(C(F)(F)F)cn2)n1 (stereo not given)	15.5	-0.4	10.1	3.5
Clc1cccc(CSc2ccc(-c3ccco3)nn2)c1	67.2*	2.0	3.8	6.0
Nn1c(SCC(=O)Nc2nccs2)nnc1-c1cc(-c2ccc(F)cc2)n[nH]1	.	.	-2.0	-3.0

Screening results from PubChem.
